From ChEMBL document CHEMBL1142087 (Antimicrob Agents Chemother, 2007) come the findings set out here.

In data set [1] the test system is Mus musculus. Nature of the data set: Effect on weight change in BALB/c mouse at 10 mg/kg/day, po twice daily for 5 days measured after 18 hrs of final treatment. As to conditions: in vivo. The arrangement: route oral. In kind it is ADME, organism-based. Summed up:
(§1)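 Uninfected toxicity-control BALB/c mice, 3 per dose, were dosed orally on the same schedule as infected groups. Each mouse was weighed before treatment and 18 h after the last dose. Weight change is the difference. Mice were watched for overt toxicity and death for 21 days.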

The subject of data set [2] is Mus musculus. Kind of data set: Toxicity in BALB/c mouse assessed as survival at 30 mg/kg/day, po twice daily. As to conditions: in vivo. The arrangement: route oral. In kind it is organism-based. Summed up: (§2)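 Uninfected female BALB/c toxicity controls (18–21 g), 3 mice per dose, were run in parallel with the infection studies and received 5-day oral treatment. Body weight was taken before treatment and 18 h after the last dose.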

For data set [3], the system named is Mus musculus. Kind of data set: Toxicity in BALB/c mouse assessed as survival at 10 mg/kg/day, po twice daily. In kind it is organism-based. The arrangement: route oral. The note with it: in vivo. Summed up: as §2
Data set [4] concerns Mus musculus. Nature of the data set: Toxicity in BALB/c mouse assessed as survival at 100 mg/kg/day, po twice daily. In kind it is organism-based. The arrangement: route oral. The note with it: in vivo. Summed up:
as §2

Data set [5] relates to Mus musculus. Kind of data set: Toxicity in BALB/c mouse assessed as survival at 10 mg/kg/day, po once daily. In kind it is organism-based. The arrangement: route oral. The note with it: in vivo. Summed up:
as §2

Data set [6] concerns Mus musculus. Kind of data set: Effect on weight change in BALB/c mouse at 3 mg/kg/day, po twice daily for 5 days measured after 18 hrs of final treatment. As to conditions: in vivo. In kind it is ADME, organism-based. The arrangement: route oral. The method, boiled down:
as §1

Data set [7] has as its system Mus musculus. Kind of data set: Effect on weight change in BALB/c mouse at 300 mg/kg/day, po twice daily for 5 days measured after 18 hrs of final treatment. In kind it is ADME, organism-based. The arrangement: route oral. As to conditions: in vivo. Summed up: as §1
Data set [8] relates to Mus musculus. Kind of data set: Effect on weight change in BALB/c mouse at 33 mg/kg/day, po qid measured after 18 hrs of final treatment. The arrangement: route oral. In kind it is ADME, organism-based. As to conditions: in vivo. The method, boiled down:
as §1

The subject of data set [9] is Mus musculus. Nature of the data set: Effect on weight change in BALB/c mouse at 3 mg/kg/day, po once daily for 5 days measured after 18 hrs of final treatment. The arrangement: route oral. In kind it is ADME, organism-based. The note with it: in vivo. Summed up: as §1
Data set [10] concerns Mus musculus. Kind of data set: Effect on weight change in BALB/c mouse at 30 mg/kg/day, po twice daily for 5 days measured after 18 hrs of final treatment. In kind it is ADME, organism-based. The arrangement: route oral. The note with it: in vivo. Summed up: as §1
Data set [11] deals with Mus musculus. Kind of data set: Toxicity in BALB/c mouse assessed as survival at 3 mg/kg/day, po once daily. In kind it is organism-based. The arrangement: route oral. The note with it: in vivo. Summed up:
as §2

Data set [12] can be described thus: Cytotoxicity against MDCK cells. In kind it is cell-based, Canis lupus familiaris. The note with it: dog. Summed up:
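MDCK cells in MEM were exposed to eight test concentrations in half-log10 steps at 37°C. Untreated toxicity and normal-medium controls were included. CC50 was taken as the 50% cytotoxic concentration. Results are from two to five experiments.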

For data set [13], the system named is Mus musculus. Nature of the data set: Effect on weight change in BALB/c mouse at 100 mg/kg/day, po qid measured after 18 hrs of final treatment. The note with it: in vivo. In kind it is ADME, organism-based. The arrangement: route oral. Summed up: as §1
The subject of data set [14] is Mus musculus. Nature of the data set: Toxicity in BALB/c mouse assessed as survival at 100 mg/kg/day, po once daily. In kind it is organism-based. The arrangement: route oral. The note with it: in vivo. The method, boiled down: as §2
In data set [15] the test system is Mus musculus. Kind of data set: Toxicity in BALB/c mouse assessed as survival at 3 mg/kg/day, po twice daily. In kind it is organism-based. The arrangement: route oral. As to conditions: in vivo. The method, boiled down: as §2
The subject of data set [16] is Mus musculus. Kind of data set: Effect on weight change in BALB/c mouse at 300 mg/kg/day, po once daily for 5 days measured after 18 hrs of final treatment. In kind it is ADME, organism-based. The arrangement: route oral. The note with it: in vivo. The method, boiled down:
as §1

The test system of data set [17] is Mus musculus. Kind of data set: Effect on weight change in BALB/c mouse at 100 mg/kg/day, po once daily for 5 days measured after 18 hrs of final treatment. As to conditions: in vivo. The arrangement: route oral. In kind it is ADME, organism-based. The method, boiled down: as §1
The subject of data set [18] is Mus musculus. Nature of the data set: Effect on weight change in BALB/c mouse at 100 mg/kg/day, po twice daily for 5 days measured after 18 hrs of final treatment. In kind it is ADME, organism-based. The arrangement: route oral. The note with it: in vivo. The method, boiled down: as §1
Data set [19] concerns Mus musculus. Kind of data set: Toxicity in BALB/c mouse assessed as survival at 300 mg/kg/day, po qid for 5 days. The arrangement: route oral. As to conditions: in vivo, 120 h. In kind it is organism-based. The method, boiled down:
as §2

For data set [20], the system named is Mus musculus. Nature of the data set: Effect on weight change in BALB/c mouse at 300 mg/kg/day, po qid measured after 18 hrs of final treatment. In kind it is ADME, organism-based. As to conditions: in vivo. The arrangement: route oral. Summed up: as §1
The test system of data set [21] is Mus musculus. Nature of the data set: Toxicity in BALB/c mouse assessed as survival at 100 mg/kg/day, po qid for 5 days. In kind it is organism-based. The arrangement: route oral. The note with it: in vivo, 120 h. The method, boiled down: as §2
Data set [22] has as its system Mus musculus. Nature of the data set: Effect on weight change in BALB/c mouse at 30 mg/kg/day, po once daily for 5 days measured after 18 hrs of final treatment. In kind it is ADME, organism-based. The note with it: in vivo. The arrangement: route oral. Summed up:
as §1

The test system of data set [23] is Mus musculus. Nature of the data set: Effect on weight change in BALB/c mouse at 10 mg/kg/day, po once daily for 5 days measured after 18 hrs of final treatment. The arrangement: route oral. In kind it is ADME, organism-based. As to conditions: in vivo. Summed up:
as §1

For data set [24], the system named is Mus musculus. Nature of the data set: Toxicity in BALB/c mouse assessed as survival at 33 mg/kg/day, po qid for 5 days. In kind it is organism-based. The arrangement: route oral. The note with it: in vivo, 120 h. Summed up: as §2
The subject of data set [25] is Mus musculus. Nature of the data set: Toxicity in BALB/c mouse assessed as survival at 300 mg/kg/day, po twice daily. In kind it is organism-based. The arrangement: route oral. As to conditions: in vivo. Summed up: as §2
Data set [26] relates to Mus musculus. Kind of data set: Toxicity in BALB/c mouse assessed as survival at 300 mg/kg/day, po once daily. In kind it is organism-based. The arrangement: route oral. As to conditions: in vivo. Summed up: as §2
Data set [27] has as its system Mus musculus. Nature of the data set: Toxicity in BALB/c mouse assessed as survival at 30 mg/kg/day, po once daily. In kind it is organism-based. The arrangement: route oral. The note with it: in vivo. Summed up: as §2
The subject of data set [28] is Influenza A virus. Kind of data set: Inhibition of Influenza A virus (A/gull/Pennsylvania/4175/83 (H5N1)) replication in MDCK cells by virus yield reduction assay. In kind it is functional.
For data set [29], the system named is Influenza A virus. Kind of data set: Inhibition of influenza A virus (A/duck/Minnesota/1525/1981 (H5N1)) replication in MDCK cells by virus yield reduction assay. In kind it is functional.

Regarding `NC(=O)c1nc(F)c[nH]c1=O` [FAVIPIRAVIR], the Activity is 0.1 g in [1]; “Non-toxic” in [2]; “Non-toxic” in data set [3]; “Non-toxic” in data set [4]; “Non-toxic” in data set [5]; 0.8 g in data set [6]. In addition, the Activity in [7] was 0.2 g; in data set [8], 0.2 g; in [9] it was 0.3 g; in data set [10], 0.1 g; in data set [11] it was “Non-toxic”; in data set [13], 1.1 g. Moreover, the Activity result in data set [14] is on record as “Non-toxic”; in data set [15], “Non-toxic”; in [16], 0.4 g; in [17], 0.4 g; in data set [18], 1 g; in data set [19], “Non-toxic”. Besides, the Activity in data set [20] is recorded as 0.6 g; in data set [21], “Non-toxic”; in [22], 0.7 g; in data set [23], 0.6 g; in [24], “Non-toxic”; in data set [25], “Non-toxic”. The Activity entry in data set [26] and in data set [27] was “Non-toxic” throughout. The CC50 (in general, the concentration giving 50% cytotoxicity) in [12] is more than 641 µM.

For the molecule `NC(=O)c1ncn([C@@H]2O[C@H](CO)[C@@H](O)[C@H]2O)n1` [RIBAVIRIN], in [12], the CC50 worked out at 2340 µM. Moreover, the EC90 – broadly, the concentration needed for an effect of 90% – in data set [28] came to 32 µM; in data set [29], 20.1 µM.

In turn, `CC(=O)N[C@H]1[C@H]([C@H](O)[C@H](O)CO)OC(C(=O)O)=C[C@@H]1NC(=N)N` [ZANAMIVIR] gave a CC50 in data set [12] of more than 3610 µM. The EC90 stood at 1.23 µM in data set [28] and 0.96 µM in data set [29].
